The record followed here is ChEMBL document CHEMBL1145628, “New tetrazole-based selective anandamide uptake inhibitors” (Bioorg Med Chem Lett, 2008).

For assay [1], the target named is T1, Fatty-acid amide hydrolase 1 (Rattus norvegicus, UniProt P97612).
T1 sequence (P97612 whole entry): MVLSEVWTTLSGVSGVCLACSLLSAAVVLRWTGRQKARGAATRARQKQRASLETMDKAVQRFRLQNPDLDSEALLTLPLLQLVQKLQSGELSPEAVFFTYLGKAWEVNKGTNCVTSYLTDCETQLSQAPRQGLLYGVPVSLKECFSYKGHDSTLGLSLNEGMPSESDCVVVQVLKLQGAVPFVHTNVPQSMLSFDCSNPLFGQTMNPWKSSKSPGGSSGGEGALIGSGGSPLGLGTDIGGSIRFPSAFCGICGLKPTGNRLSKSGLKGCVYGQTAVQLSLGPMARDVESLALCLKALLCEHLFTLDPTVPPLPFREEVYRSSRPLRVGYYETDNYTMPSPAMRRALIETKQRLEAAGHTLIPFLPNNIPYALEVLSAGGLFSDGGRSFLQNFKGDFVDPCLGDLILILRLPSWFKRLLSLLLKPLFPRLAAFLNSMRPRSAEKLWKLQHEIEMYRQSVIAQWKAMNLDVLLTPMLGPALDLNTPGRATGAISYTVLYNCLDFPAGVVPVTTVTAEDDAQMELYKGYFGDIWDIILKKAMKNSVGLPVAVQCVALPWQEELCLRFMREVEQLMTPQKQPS
The assay can be described thus: Inhibition of rat brain FAAH mediated [14C]anandamide hydrolysis. An outline of the steps:
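Hydrolysis of [14C]anandamide was measured with rat brain membranes as the enzyme source; means of n = 4.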

Assay [2] concerns RBL-2H3. The assay is described as follows: Inhibition of [14C]anandamide uptake in rat RBL-2H3. Format: functional, cell-based. An outline of the steps: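 Uptake of [14C]anandamide was measured in intact RBL-2H3 cells; means of n = 4.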
Assay [3] is described as follows: Inhibition of human MAGL mediated [14C]2-AG hydrolysis in COS cell. Format: cell-based. In short, it runs like this: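 Enzyme source was cytosolic fractions of COS cells (MAGL-expressing), with hydrolysis of [14C]2-AG as the read-out; means of 4 determinations.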
Assay [4] has as its target T2, Diacylglycerol lipase-alpha (Homo sapiens, UniProt Q9Y4D2).
T2 sequence (Q9Y4D2 whole entry): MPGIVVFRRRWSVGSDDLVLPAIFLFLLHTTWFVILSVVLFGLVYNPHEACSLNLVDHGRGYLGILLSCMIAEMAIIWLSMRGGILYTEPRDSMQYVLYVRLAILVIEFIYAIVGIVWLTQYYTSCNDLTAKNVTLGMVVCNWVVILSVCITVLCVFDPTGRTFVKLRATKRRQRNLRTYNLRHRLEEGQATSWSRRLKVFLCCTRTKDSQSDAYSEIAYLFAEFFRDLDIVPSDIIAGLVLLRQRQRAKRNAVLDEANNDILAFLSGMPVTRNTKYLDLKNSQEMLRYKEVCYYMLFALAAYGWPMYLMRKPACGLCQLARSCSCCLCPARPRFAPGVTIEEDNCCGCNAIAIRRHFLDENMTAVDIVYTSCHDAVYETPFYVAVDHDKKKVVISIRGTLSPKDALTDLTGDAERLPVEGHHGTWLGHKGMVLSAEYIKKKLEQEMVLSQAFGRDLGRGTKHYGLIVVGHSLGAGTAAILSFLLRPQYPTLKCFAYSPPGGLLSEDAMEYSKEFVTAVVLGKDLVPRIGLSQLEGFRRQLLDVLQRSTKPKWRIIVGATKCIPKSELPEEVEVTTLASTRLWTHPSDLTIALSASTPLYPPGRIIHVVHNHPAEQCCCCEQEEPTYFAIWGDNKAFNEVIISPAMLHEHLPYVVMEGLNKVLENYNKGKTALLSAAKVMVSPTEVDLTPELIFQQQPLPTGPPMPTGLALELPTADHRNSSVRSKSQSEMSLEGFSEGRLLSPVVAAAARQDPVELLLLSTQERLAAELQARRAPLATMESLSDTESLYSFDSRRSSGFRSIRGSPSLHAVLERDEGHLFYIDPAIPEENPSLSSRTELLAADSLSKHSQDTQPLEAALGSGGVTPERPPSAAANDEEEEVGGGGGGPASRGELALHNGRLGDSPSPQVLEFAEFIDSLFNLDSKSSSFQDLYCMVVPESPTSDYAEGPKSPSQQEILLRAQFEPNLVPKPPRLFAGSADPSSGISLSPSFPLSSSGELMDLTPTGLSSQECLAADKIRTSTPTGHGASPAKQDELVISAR
The assay is described as follows: Inhibition of human DAGLalpha mediated sn-1-[14C]oleoyl-2-arachidonoyl-glycerol hydrolysis to 2-AG in COS cell. An outline of the steps: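 Substrate: sn-1-[14C]oleoyl-2-arachidonoyl-glycerol. Conversion into 2-AG and [14C]oleic acid was followed using membranes of COS cells overexpressing human recombinant DAGLα; n = 4 means.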

Assay [5] has as its target Cannabinoid receptor 1 (Homo sapiens, UniProt P21554). The assay is described as follows: Binding affinity to human CB1 receptor expressed in COS cells. The class given is cell-based. An outline of the steps:
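Tested at CB1 receptors in transfected COS cells; means of 4 separate determinations.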

Assay [6] deals with Cannabinoid receptor 2 (Homo sapiens, UniProt P34972). The assay can be described thus: Binding affinity to human CB2 receptor expressed in COS cells. The class given is cell-based. In short, it runs like this: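 Human CB2 receptor expressed by transfection in COS cells. Each value is the mean of 4 separate determinations.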
Chain of Cannabinoid receptor 2 (P34972 whole entry): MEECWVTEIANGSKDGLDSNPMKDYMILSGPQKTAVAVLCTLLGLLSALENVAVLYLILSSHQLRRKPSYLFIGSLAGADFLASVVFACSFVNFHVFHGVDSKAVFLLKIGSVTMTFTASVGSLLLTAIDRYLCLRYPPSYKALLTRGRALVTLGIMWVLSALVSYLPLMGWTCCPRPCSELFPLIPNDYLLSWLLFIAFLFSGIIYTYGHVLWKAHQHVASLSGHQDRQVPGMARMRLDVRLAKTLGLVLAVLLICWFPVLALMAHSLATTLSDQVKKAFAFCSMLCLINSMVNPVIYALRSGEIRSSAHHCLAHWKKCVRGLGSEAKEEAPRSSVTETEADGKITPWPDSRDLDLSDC
The target in assay [7] is Transient receptor potential cation channel subfamily A member 1 (Rattus norvegicus, UniProt Q6RI86). The assay can be described thus: Agonist activity at rat TRPA1 channel expressed in human HEK293 cells assessed as elevation in intracellular calcium flux. Format: functional, cell-based. In short, it runs like this:
(§1)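 Stably rat TRPA1-transfected HEK-293 cells, grown 3 days, were loaded with 4 µM Fluo4-AM plus 0.02% Pluronic for 1 h at room temperature. They were washed and resuspended in Tyrode's buffer pH 7.4, and [Ca2+]i was read under stirring (ex 488/em 516 nm) before and after compound addition. EC50 is the half-maximal [Ca2+]i rise. Efficacy (100 µM compound) is expressed relative to 100 µM mustard oil; n = 4 means.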

Assay [8] concerns the target Transient receptor potential cation channel subfamily A member 1 (Rattus norvegicus) (UniProt Q6RI86). The assay can be described thus: Agonist activity at rat TRPA1 channel expressed in human HEK293 cells assessed as elevation in intracellular calcium flux at 100 uM relative to mustard oil. Format: functional, cell-based. An outline of the steps:
as §1
A general note: Calcium assays in cells follow changes in intracellular calcium, usually with a dye or a luminescent sensor.

In assay [9] the target is T3, Transient receptor potential cation channel subfamily V member 1 (Homo sapiens, UniProt Q8NER1). The assay is described as follows: Agonist activity at human TRPV1 channel expressed in human HEK293 cells assessed as elevation in intracellular calcium flux. The class given is functional, cell-based. In short, it runs like this:
(§2)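 HEK-293 cells overexpressing TRPV1 were used, with intracellular Ca2+ elevation as the read-out. The single-point value is the effect of 10 µM compound as percent of the Ca2+ response to 4 µM ionomycin. Data are means of 4 separate determinations.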

Assay [10] addresses T3, Transient receptor potential cation channel subfamily V member 1. The assay can be described thus: Agonist activity at human TRPV1 channel expressed in human HEK293 cells assessed as elevation in intracellular calcium flux at 10 uM relative to ionomycin. The class given is functional, cell-based. An outline of the steps: as §2

Chain of Transient receptor potential cation channel subfamily A member 1 (Q6RI86 whole entry): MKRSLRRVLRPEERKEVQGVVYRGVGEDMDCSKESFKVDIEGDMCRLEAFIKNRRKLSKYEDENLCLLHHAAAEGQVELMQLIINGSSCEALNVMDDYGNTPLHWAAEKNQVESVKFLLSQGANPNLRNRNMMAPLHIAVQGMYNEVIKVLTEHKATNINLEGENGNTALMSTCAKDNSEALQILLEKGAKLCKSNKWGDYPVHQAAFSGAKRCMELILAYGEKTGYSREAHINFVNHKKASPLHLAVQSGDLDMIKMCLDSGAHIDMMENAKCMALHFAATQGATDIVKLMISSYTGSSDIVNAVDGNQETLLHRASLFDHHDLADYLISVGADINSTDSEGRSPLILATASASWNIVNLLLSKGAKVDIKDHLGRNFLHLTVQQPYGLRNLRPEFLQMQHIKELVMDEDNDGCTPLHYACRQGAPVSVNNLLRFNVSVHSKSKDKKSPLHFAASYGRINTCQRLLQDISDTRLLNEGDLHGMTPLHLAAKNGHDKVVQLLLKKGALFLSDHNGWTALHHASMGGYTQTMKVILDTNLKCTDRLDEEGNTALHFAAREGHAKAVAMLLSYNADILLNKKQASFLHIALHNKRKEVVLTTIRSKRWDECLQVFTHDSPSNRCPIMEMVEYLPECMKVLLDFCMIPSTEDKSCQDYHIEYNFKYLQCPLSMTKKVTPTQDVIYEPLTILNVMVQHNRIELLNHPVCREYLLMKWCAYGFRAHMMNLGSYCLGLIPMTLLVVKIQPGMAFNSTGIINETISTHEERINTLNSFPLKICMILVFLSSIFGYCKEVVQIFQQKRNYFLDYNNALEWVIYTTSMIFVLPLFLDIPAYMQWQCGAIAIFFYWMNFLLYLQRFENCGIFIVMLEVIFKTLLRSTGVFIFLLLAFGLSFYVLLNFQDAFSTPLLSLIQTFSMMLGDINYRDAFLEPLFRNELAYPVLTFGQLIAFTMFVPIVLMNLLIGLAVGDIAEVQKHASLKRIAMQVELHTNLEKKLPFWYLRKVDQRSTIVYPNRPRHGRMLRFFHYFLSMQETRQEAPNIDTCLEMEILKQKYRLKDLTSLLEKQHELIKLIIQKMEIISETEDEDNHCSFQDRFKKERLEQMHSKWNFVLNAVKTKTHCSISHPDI
Chain of Transient receptor potential cation channel subfamily A member 1 (Rattus norvegicus) (Q6RI86 whole entry): as above
Chain of Cannabinoid receptor 1 (P21554 whole entry): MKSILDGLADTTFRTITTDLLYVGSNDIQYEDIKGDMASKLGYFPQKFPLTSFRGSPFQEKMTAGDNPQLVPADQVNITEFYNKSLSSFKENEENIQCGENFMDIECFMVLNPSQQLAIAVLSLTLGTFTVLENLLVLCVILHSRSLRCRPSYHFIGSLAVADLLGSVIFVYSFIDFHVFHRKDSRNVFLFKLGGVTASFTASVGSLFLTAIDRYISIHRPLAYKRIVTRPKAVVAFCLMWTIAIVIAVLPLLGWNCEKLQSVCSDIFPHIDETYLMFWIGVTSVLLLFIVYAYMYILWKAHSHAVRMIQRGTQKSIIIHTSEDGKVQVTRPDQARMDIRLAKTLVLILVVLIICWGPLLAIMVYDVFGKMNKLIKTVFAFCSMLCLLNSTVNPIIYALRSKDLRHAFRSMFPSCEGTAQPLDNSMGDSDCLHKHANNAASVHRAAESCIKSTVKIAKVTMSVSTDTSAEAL
T3 sequence (Q8NER1 whole entry): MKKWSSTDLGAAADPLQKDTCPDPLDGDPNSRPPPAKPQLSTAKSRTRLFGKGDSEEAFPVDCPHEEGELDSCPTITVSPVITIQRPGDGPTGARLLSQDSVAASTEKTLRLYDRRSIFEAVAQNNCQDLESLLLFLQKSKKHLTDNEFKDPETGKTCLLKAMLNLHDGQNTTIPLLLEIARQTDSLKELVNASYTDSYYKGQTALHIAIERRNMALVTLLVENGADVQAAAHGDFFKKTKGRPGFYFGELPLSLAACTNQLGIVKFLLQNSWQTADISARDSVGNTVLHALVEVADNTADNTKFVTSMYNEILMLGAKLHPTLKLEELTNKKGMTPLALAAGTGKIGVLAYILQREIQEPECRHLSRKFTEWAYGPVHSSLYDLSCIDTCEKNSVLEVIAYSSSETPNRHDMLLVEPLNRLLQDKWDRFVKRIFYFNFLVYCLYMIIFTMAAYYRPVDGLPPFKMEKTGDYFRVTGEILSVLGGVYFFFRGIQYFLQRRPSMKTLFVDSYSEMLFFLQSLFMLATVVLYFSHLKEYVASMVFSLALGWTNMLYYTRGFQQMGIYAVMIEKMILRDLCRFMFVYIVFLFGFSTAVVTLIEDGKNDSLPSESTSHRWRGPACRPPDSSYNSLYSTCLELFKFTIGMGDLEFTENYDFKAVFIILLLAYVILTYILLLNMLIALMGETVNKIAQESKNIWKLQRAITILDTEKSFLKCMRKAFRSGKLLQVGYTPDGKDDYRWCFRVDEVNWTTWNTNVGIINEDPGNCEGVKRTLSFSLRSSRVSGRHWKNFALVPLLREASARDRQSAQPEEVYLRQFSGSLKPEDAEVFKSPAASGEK

Turning to `COC(=O)Cn1nnc(Cc2ccc(-c3ccccc3)cc2)n1`, the half-maximal inhibitory concentration (IC50) in assay [1] was greater than 50 µM; in assay [2], greater than 25 µM; in assay [3] it was greater than 10 µM; in assay [4] it was greater than 10 µM. The Ki is greater than 10 µM in assay [5] and 8.1 µM in assay [6]. The 50% effective concentration (EC50) in [7] and in assay [9] was greater than 100 µM in each case. Further, the Efficacy in assay [8] came to 36%; in assay [10] it was 0%.

On to `CN(C)C(=O)Cn1nnc(Cc2ccc(-c3ccccc3)cc2)n1`, for which the IC50 in assay [1] was greater than 50 µM; in assay [2], greater than 25 µM; in assay [3], greater than 10 µM; in [4], greater than 10 µM. Besides, the Ki in [5] and in assay [6] was greater than 10 µM throughout. The EC50 in [7] and in assay [9] was greater than 100 µM in each case. Also, the Efficacy worked out at 0% in [8] and 5.3% in [10].

In the case of `COC(=O)Cn1nnnc1Cc1ccc(-c2ccccc2)cc1`, the IC50 is greater than 50 µM in [1], 4.9 µM in assay [2], greater than 10 µM in assay [3] and greater than 10 µM in [4]. The Ki in assay [5] and in [6] was greater than 10 µM in each case. Besides, the EC50 in [7] and in assay [9] was greater than 100 µM each time. In addition, the Efficacy in [8] and in assay [10] was 0% each time.

Consider `COC(=O)Cn1nnnc1CNC(=O)c1ccc(-c2ccccc2)cc1`, for which the concentration for half-maximal inhibition (IC50) in assay [1] was greater than 50 µM; in assay [2], greater than 25 µM; in assay [3], greater than 10 µM; in assay [4], greater than 10 µM. For the same compound, the Ki in assay [5] and in [6] was greater than 10 µM throughout. Also, the EC50 is greater than 100 µM in assay [7] and 29.6 µM in [9]. Besides, the values for the Efficacy in assay [8] and in [10] were 0% and 8.6%, respectively.

As for `CN(C)C(=O)Cn1nnc(CNC(=O)c2ccc(-c3ccccc3)cc2)n1`, the IC50 in assay [1] was greater than 50 µM; in assay [2] it was 2.3 µM; in assay [3] it was greater than 10 µM; in assay [4] it was greater than 10 µM. The Ki in [5] and in assay [6] was greater than 10 µM in each case. Further, the concentration giving a half-maximal response (EC50) in [7] and in [9] was greater than 100 µM each time. The Efficacy in assay [8] was determined as 0%; in [10], 1.2%.

For `N#CCn1nnc(CNC(=O)c2ccc(-c3ccccc3)cc2)n1`, the 50% inhibitory concentration (IC50) was greater than 50 µM in [1], greater than 25 µM in assay [2], greater than 10 µM in [3] and greater than 10 µM in [4]. Besides, the Ki in [5] and in [6] was greater than 10 µM each time. Moreover, the EC50 in assay [7] and in [9] was greater than 100 µM throughout. Further, the Efficacy stood at 0% in assay [8] and 2.6% in [10].

By IC50 is commonly meant the midpoint of a concentration-inhibition curve. A lower IC50 goes with higher potency. One may read the Ki as the dissociation constant of the complex between target and ligand, obtained from inhibition or displacement. One may read the EC50 as the concentration giving half of the maximal effect.
